This is an account of results in ChEMBL document CHEMBL1156418, “Identification and phenotypic characterization of a beta-lactam-dependent, methicillin-resistant Staphylococcus aureus strain” (2007).

Values after ≈ are worked out from the molar mass of the structure shown. Active and inactive are the calls of the source.

As usually defined, the MIC is the smallest concentration in the dilution series that meets the test's criterion for growth inhibition.

For experiment [1], the system named is Staphylococcus aureus. Nature of the experiment: Antibacterial activity against methicillin-resistant Staphylococcus aureus 2884 isolate by disc diffusion method. The format is functional. Summed up: (§1)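 Disk diffusion on 100-mm Mueller-Hinton agar plates inoculated with a 0.5 McFarland suspension. Disks: oxacillin 5 μg, cefoxitin 30 μg, ceftobiprole 30 μg, amoxicillin-clavulanic acid 20/10 μg, ofloxacin 5 μg, imipenem 10 μg. Inhibition zone diameters were read per CLSI and CASFM guidelines.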

Experiment [2] concerns Staphylococcus aureus. Nature of the experiment: Antibacterial activity against methicillin-resistant Staphylococcus aureus 2884. Type of experiment: functional.
In experiment [3] the test system is Staphylococcus aureus. Nature of the experiment: Induction of blaR1 gene expression in methicillin-resistant Staphylococcus aureus 2884 isolate by RT-PCR. The format is functional, organism-based. Put shortly:
(§2)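 TaqMan real-time RT-PCR on RNA from exponential-phase cells grown with or without 0.5 μg/ml oxacillin; the dependent strain was also grown on blood agar without oxacillin. Each reaction used 25 ng total RNA, 500 nM primers and 100 nM probe. Cycling: 48°C 30 min, 95°C 10 min, then 40 × (95°C 15 s, 60°C 1 min). Quantified by C_T against a standard curve, expressed relative to 16S; triplicate runs.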

Experiment [4] has as its system Staphylococcus aureus. Nature of the experiment: Induction of blaI mRNA expression in methicillin-resistant Staphylococcus aureus 2884 isolate by RT-PCR. The format is functional, organism-based. Summed up: as §2
Experiment [5] deals with Staphylococcus aureus. Nature of the experiment: Antibacterial activity against methicillin-resistant Staphylococcus aureus 2884 isolate assessed as decrease in log bacterial count at 1 ug/ml. Type of experiment: functional.
Experiment [6] has as its system Staphylococcus aureus. Nature of the experiment: Induction of blaR1 gene expression in oxacillin-dependent methicillin-resistant Staphylococcus aureus 2884D isolate by RT-PCR. Type of experiment: functional, organism-based. Put shortly: as §2
The test system of experiment [7] is Staphylococcus aureus. Nature of the experiment: Effect on vraSR gene expression in oxacillin-dependent methicillin-resistant Staphylococcus aureus 2884D isolate in presence of blood agar by RT-PCR. Type of experiment: functional, organism-based. Put shortly:
as §2

In experiment [8] the test system is Staphylococcus aureus. Nature of the experiment: Antibacterial activity against oxacillin-dependent methicillin-resistant Staphylococcus aureus 2884D isolate. Type of experiment: functional.
The subject of experiment [9] is Staphylococcus aureus. Nature of the experiment: Antibacterial activity against methicillin-resistant Staphylococcus aureus 2884 isolate at 5 ug by disc diffusion method. Type of experiment: functional. The following applies: read-out: IZ. Put shortly:
as §1
Background: A growth-free zone around the sample is the usual read-out of agar diffusion tests.

In experiment [10] the test system is Staphylococcus aureus. Nature of the experiment: Decrease in PBP2 gene expression in oxacillin-dependent methicillin-resistant Staphylococcus aureus 2884D isolate by RT-PCR. Type of experiment: functional, organism-based. Summed up: as §2
For experiment [11], the system named is Staphylococcus aureus. Nature of the experiment: Antibacterial activity against oxacillin-dependent methicillin-resistant Staphylococcus aureus 2884D isolate assessed as decrease in log bacterial count at >= 256 ug/ml. The format is functional.
The test system of experiment [12] is Staphylococcus aureus. Nature of the experiment: Effect on blaZ gene expression in oxacillin-dependent methicillin-resistant Staphylococcus aureus 2884D isolate at 0.5 ug/ml by RT-PCR. Type of experiment: functional, organism-based. Put shortly:
as §2

Experiment [13] deals with Staphylococcus aureus. Nature of the experiment: Induction of blaI mRNA expression in oxacillin-dependent methicillin-resistant Staphylococcus aureus 2884D isolate by RT-PCR. Type of experiment: functional, organism-based. Put shortly:
as §2

Experiment [14] deals with Staphylococcus aureus. Nature of the experiment: Effect on blaZ gene expression in oxacillin-dependent methicillin-resistant Staphylococcus aureus 2884D isolate at 0.5 ug/ml in presence of blood agar by RT-PCR. Type of experiment: functional, organism-based. Summed up:
as §2

Experiment [15] deals with Staphylococcus aureus. Nature of the experiment: Antibacterial activity against methicillin-resistant Staphylococcus aureus 2884 isolate at 30 ug by disc diffusion method. Type of experiment: functional, organism-based. Put shortly: as §1
Experiment [16] concerns Staphylococcus aureus. Nature of the experiment: Antibacterial activity against oxacillin-dependent methicillin-resistant Staphylococcus aureus 2884D isolate at 5 ug by disc diffusion method. The format is functional, organism-based. Summed up: as §1

In the case of `Nc1nc(/C(=N/O)C(=O)N[C@@H]2C(=O)N3C(C(=O)O)=C(/C=C4\CCN([C@@H]5CCNC5)C4=O)CS[C@H]23)ns1` [CEFTOBIPROLE], in the experiment on Staphylococcus aureus [1], the “inhibition zone (IZ)” value came out at 34 mm. Further, the MIC against Staphylococcus aureus [2] came out at 2 µg/mL (≈ 3.74 µM).

As for `C[C@@H](O)[C@H]1C(=O)N2C(C(=O)O)=C(SCCNC=N)C[C@H]12` [IMIPENEM ANHYDROUS], the lowest concentration to inhibit growth in the experiment on Staphylococcus aureus [2] (MIC) was 8 µg/mL (≈ 26.7 µM).

With `Cc1onc(-c2ccccc2)c1C(=O)N[C@@H]1C(=O)N2[C@@H]1SC(C)(C)[C@@H]2C(=O)O` [OXACILLIN], the result with Staphylococcus aureus [3], in the experiment on Staphylococcus aureus [7], in the experiment on Staphylococcus aureus [12], with Staphylococcus aureus [13] and in the experiment with Staphylococcus aureus [14] was inactive. Besides, the outcome with Staphylococcus aureus [4], in the experiment with Staphylococcus aureus [6] and in the experiment with Staphylococcus aureus [10] was Active. Further, the CFU/ml in the experiment on Staphylococcus aureus [5] amounted to 4; in the experiment with Staphylococcus aureus [11], 3. In addition, the MIC in the experiment on Staphylococcus aureus [8] was at least 256 µg/mL; in the experiment with Staphylococcus aureus [2] it was 64 µg/mL (≈ 159 µM). The zone of inhibition at 5 µg/disc with Staphylococcus aureus [9] was 15 mm.

On to `CC1COc2c(N3CCN(C)CC3)c(F)cc3c(=O)c(C(=O)O)cn1c23` (stereo unspecified) [OFLOXACIN], for which the outcome in the experiment on Staphylococcus aureus [15] and in the experiment with Staphylococcus aureus [16] was inactive. Besides, in the experiment with Staphylococcus aureus [9], the zone of inhibition at 5 µg/disc came out at 15 mm.

Take `CO[C@@]1(NC(=O)Cc2cccs2)C(=O)N2C(C(=O)O)=C(COC(N)=O)CS[C@@H]21` (single isomer, unassigned) [CEFOXITIN]: in the experiment on Staphylococcus aureus [9], the zone of inhibition at 5 µg/disc was 13 mm. Further, in the experiment with Staphylococcus aureus [2], the MIC was determined as 32 µg/mL (≈ 74.9 µM).
